Experimental findings from paper PMC5773287 (ACS nano, 2017) are described below.

Numbered stars: 1 amine (or outer) side, 2 acyl side, 3 side chain; on linkers, the order of the positions; unused ones are H or OH. Peptide text beside a SMILES is read from it. * marks the point of attachment. X1 = Nc1nc2[nH]cc(CCc3ccc(C(=O)*)cc3)c2c(=O)[nH]1; γGlu = O=C(O)[C@H](CCC(=O)[*:2])N[*:1]

For series [1], the system named is GL261 mouse glioma cell line. Kind of series: Cytotoxicity assay against the mouse glioma cell line GL261.
Assay in series [2]: as above
Series [3] is classed as physicochemical. To be noted: for hydrogel formation: 30 mM in 1× DPBS solution, overnight ageing, vial inversion; for self-assembled morphology (cryo-TEM): 1× DPBS, aged over 24 h at room temperature, PemFE 4 mM, C12FE 10 mM. Summed up: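 Self-assembled nanostructures imaged by cryo-TEM after aging over 24 h at room temperature. For gelation, lyophilized test peptide powder was dissolved in 1× DPBS at a final 30 mM and sonicated 2 min to aid dissolution. Samples were aged overnight, and gel formation was recorded by photographing inverted vials.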

For the compound `Nc1nc2[nH]cc(CCc3ccc(C(=O)N[C@@H](CCC(=O)O)C(=O)O)cc3)c2c(=O)[nH]1` [Pem, Pemetrexed, reference compound], the IC50 (in general, the concentration at which inhibition is half-maximal) in series [1] (Mus musculus, GL261, read-out: IC50 (cytotoxicity)) was 130 nM.

In series [2], `Nc1nc2[nH]cc(CCc3ccc(C(=O)N[C@@H](CCC(=O)N[C@@H](Cc4ccccc4)C(=O)N[C@@H](Cc4ccccc4)C(=O)N[C@@H](CCC(=O)O)C(=O)N[C@@H](CCC(=O)O)C(=O)O)C(=O)O)cc3)c2c(=O)[nH]1` [PemFE] ({X1-γGlu}-FFEE-OH) showed an IC50 of 2290 nM. Besides, in series [3], the hydrogel formation result is recorded as “formation of self-supporting hydrogels” and the “self-assembled morphology (cryo-TEM)” value was “filamentous nanostructures”.

In the case of FFEE [C12FE], the cell toxicity result in series [1] (GL261 cells, concentrations up to 100 μM) is on record as “did not show any significant cell toxicity”. Further, in series [3], the hydrogel formation result is “formation of self-supporting hydrogels” and the “self-assembled morphology (cryo-TEM)” value is “filamentous nanostructures”.
